Measurements taken from PMC5953009 (Chemical Science, 2015).
≈ marks a conversion by molar mass, not a printed value. Where two headings read alike, the source gives them in different places. Marks after values point to notes of the source that are not given here. One block for each compound: values may come before it.

How the values were obtained:
[1] = tested on: Pseudomonas aeruginosa strain PAO1 biofilms; assay: Biofilm inhibition; format: cell-based; conditions: 24 h growth, WST-8; compound alone
In short: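 PAO1 grown overnight in LB at 37 °C with 180 rpm shaking, washed in 0.25% (w/v) nutrient broth and normalised to OD600 1. Inoculated into 0.25% nutrient broth no. 2 containing sterile-filtered test compound at varied concentrations. Incubated 24–25 h at 37 °C, static, humid. Wells washed twice with water, stained 2.5–3 h at 37 °C with 0.5 mM WST-8 plus 20 μM phenazine ethosulfate in 0.25% broth. Supernatant A450 read.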

[2] = tested on: Pseudomonas aeruginosa strain PAO1; assay: Bacterial cell viability in the supernatant of the biofilm inhibition assay; format: cell-based; conditions: CFU counts in the biofilm supernatant and growth test in full medium
[3] = tested on: Pseudomonas aeruginosa strain PAO1 biofilms; assay: Dispersal of already established biofilms; format: cell-based; conditions: 24 h
In short: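 PAO1 inoculum (LB overnight, washed, OD600 1) grown as biofilm 24 h at 37 °C, static, without compound, in 0.25% nutrient broth. Wells washed twice, then 0.25% broth with sterile-filtered test compound added (50 μM or stated concentration). After a further 24 h at 37 °C static, wells washed twice and stained 2.5–3 h with 0.5 mM WST-8/20 μM phenazine ethosulfate. A450 read; value is concentration giving complete dispersal.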

[4] = tested on: Pseudomonas aeruginosa PAO1; conditions: cited from earlier work
LecB = LecB (Pseudomonas aeruginosa, UniProt Q9HYN5); assay: Isothermal titration calorimetry; format: binding
[5] = tested on: Pseudomonas aeruginosa PAO1; assay: Broth microdilution method; format: cell-based; conditions: standard 2-fold dilution assay, full LB medium
In short: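 Broth microdilution: 64 μM compound stocks in LB, sterile-filtered, diluted serially 1/2 in LB. PAO1 grown overnight in LB (37 °C, 180 rpm), diluted to OD600 0.022; 4 μL added to 150 μL sample (~5 × 10^5 CFU). Sterility, growth and polymyxin B (from 64 μg mL−1) controls. Incubated ~18 h at 37 °C, static. MTT (1 mg mL−1) added, 10 min RT. MIC = lowest concentration without visible growth by eye.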

LecA = molecular target: T1, LecA (Pseudomonas aeruginosa, UniProt Q05097); assay: Isothermal titration calorimetry; format: binding
T1 sequence (Q05097 1-122): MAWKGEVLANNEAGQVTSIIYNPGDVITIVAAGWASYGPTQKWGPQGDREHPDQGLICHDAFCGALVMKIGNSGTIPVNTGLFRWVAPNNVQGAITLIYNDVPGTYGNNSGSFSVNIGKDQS

[6] = ITC, 20 mM Tris, 100 mM NaCl, 100 μM CaCl2, pH 7.5, 25 °C
[7] = ITC, 20 mM Tris, 100 mM NaCl, 100 μM CaCl2, pH 7.5, 25 °C, average of two runs

LecB, sequence (Q9HYN5 2-115 limits assumed): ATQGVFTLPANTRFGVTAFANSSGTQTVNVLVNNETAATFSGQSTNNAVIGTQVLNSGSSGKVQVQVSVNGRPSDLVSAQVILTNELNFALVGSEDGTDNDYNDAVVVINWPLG

Compound: NC[C@H]1O[C@H](O[C@H]2[C@H](O)[C@@H](O[C@H]3O[C@H](CO)[C@@H](O)[C@H](N)[C@H]3O)[C@H](N)C[C@@H]2N)[C@H](N)C[C@@H]1O [Tobramycin]
MBIC (minimal biofilm inhibitory concentration) [1]: 0.5 µM
MBC (minimal bactericidal concentration under biofilm forming conditions) [2]: 0.5 µM (≈ 0.234 µg/mL)
MBC (minimal bactericidal concentration under biofilm forming conditions) ([2]; listed as tobramycin): bactericidal antibiofilm effect
Dispersal of already established biofilms ([3]; compound at 4 μM): 100% dispersal @ 4 μM
MIC (minimal inhibitory concentration) [4]: 1 μg mL^–1 ^g

Compound: Polymyxin B
Dispersal of already established biofilms ([3]; compound at 10 μM): ∼70% dispersal @ 10 μM
MIC (minimal inhibitory concentration) ([4]; full medium): 2 μg mL^–1 ^f

Compound: (Ac-KKL)4(KFCxKI)2KHI [AcG2xK]
Dispersal of already established biofilms ([3]; compound at 50 μM): 100% dispersal
MIC (minimal inhibitory concentration) [5]: >64 µM

Next, values leading:

Kd (LecB; [6]): 213 ± 2 nM
ΔG (LecB; [6]): –9.10 ± 0.02 kcal mol^–1
ΔH (LecB; [6]): –8.35 ± 0.02 kcal mol^–1
–TΔS (LecB; [6]): –0.74 ± 0.002 kcal mol^–1
n (stoichiometry of the binding) (LecB; [7]): 1.08 ± 0.01
r.p./nsugar (relative potency per fucoside) (LecB; KD(FucOCH3)/KD(ligand)/nFuc): 2
Compound: CC(=O)N[C@H]1C(O)O[C@H](CO)[C@@H](O[C@@H]2O[C@@H](C)[C@@H](O)[C@@H](O)[C@@H]2O)[C@@H]1O[C@@H]1O[C@H](CO)[C@H](O)[C@H](O)[C@H]1O (stereo partly shown) [Le^a, Lewis^a trisaccharide]

ΔH (LecA; [6]): –10.6 ± 0.45 kcal mol^–1
–TΔS (LecA; [6]): 4.0 kcal mol^–1
n (stoichiometry of the binding) (LecA; [7]): 0.91 ± 0.03
r.p./nGal (relative potency per galactoside) (LecA; KD(GalAG0 or GalBG0)/KD(ligand)/nGal): 0.2
Compound: O=[N+]([O-])c1ccc(O[C@@H]2O[C@H](CO)[C@H](O)[C@H](O)[C@H]2O)cc1 [NPG, 4-nitrophenyl-β-D-galactopyranoside]
